# From PubChem BioAssay
# AHR act: human AHR activation; activation, % at 5 µM; P35869; AHR-responsive luciferase reporter cells, luminescence; 2.5% of 320,000 active; AID 2796; in the data active = activation above about 47%;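 note: 0% = vehicle wells and 100% = reference agonist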
# Target sequence (P35869 whole entry, looked up): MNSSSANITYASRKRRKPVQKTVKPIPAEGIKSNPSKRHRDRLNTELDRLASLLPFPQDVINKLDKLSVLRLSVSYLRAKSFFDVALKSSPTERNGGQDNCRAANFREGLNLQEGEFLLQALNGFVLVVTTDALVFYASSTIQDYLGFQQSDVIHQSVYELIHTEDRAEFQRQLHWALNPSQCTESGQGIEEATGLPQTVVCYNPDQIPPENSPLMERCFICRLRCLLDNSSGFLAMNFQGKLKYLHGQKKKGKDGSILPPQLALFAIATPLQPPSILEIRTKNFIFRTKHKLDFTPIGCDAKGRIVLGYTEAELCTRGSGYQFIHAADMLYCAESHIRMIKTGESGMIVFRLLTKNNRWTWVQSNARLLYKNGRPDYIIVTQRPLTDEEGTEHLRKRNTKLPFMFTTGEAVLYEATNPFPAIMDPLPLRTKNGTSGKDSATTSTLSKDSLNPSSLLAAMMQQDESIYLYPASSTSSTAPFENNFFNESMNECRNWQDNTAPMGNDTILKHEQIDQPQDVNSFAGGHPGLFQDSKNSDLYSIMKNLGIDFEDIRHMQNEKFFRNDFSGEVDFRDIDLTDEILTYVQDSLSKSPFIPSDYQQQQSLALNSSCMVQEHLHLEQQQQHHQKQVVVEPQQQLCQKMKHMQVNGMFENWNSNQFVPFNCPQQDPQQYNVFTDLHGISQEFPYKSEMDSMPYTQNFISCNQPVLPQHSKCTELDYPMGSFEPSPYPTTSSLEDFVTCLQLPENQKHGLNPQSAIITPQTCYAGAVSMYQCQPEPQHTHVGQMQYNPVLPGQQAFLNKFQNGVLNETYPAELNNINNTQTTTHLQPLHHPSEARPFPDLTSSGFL
# HSF1 inhib: HSF1 inhibition; NIH3T3-HGL HSE-luciferase, MG132-induced, luminescence 8 h; hits give low values; activity change, negative = inhibition, % at 7.5 µM (by protocol); 0.77% of 300,000 active; AID 2098;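 active = more than half of replicate wells show activity change below -50%, luminescence cut by over half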;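 note: luciferase reports HSF-1 transcriptional activity via heat shock element; 0% = median of DMSO wells and -100% = zero luminescence signal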
# PERK inhibitor: human PERK inhibition, primary cell-based screen | Q9NZJ5 | CHO PERK-DD fusion, SEAP luminescence translation reporter | inhibition, % at 5.6 µM | 0.17% of 220,000 active | AID 1416;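 active = inhibition above the mean inhibition of all tested compounds plus 3 SD, set separately per screening campaign, cut at about 2.9% in these data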;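 note: PERK kinase domain activated by AP20187 dimerizer at 100 nM; 0% = DMSO with dimerizer and 100% = rapamycin at 8.4 µM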
# PolyA inh: inhibitors of polyadenylation in S. cerevisiae. 0.02% of 300,000 active. S. cerevisiae SKY197-pL101 polyadenylation reporter, beta-gal luminescence; efflux-impaired pdr1/pdr3 knockout yeast; score 100 = 6 SD above DMSO. activity score, % at 12 µM;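 active = lowest replicate activity score at least 50, where 100 means six control SD above control mean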;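 note: yeast exposed to compound for 9 h at 30 °C; higher score means more reporter readthrough which indicates perturbed polyadenylation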
# STAT3 activator: activators of IL-6 induced STAT3 signaling; U3A cells, IL-6 STAT3-luciferase reporter, luminescence; 100% = signal with IL-6 EC80 alone; activation (% of control), % at 5.6 µM; 0.91% of 190,000 active; AID 871;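 active = activation above the screen-wide mean of compound activation plus 3 SD, cut at about 130% in these data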;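 note: 0% = background luminescence of wells with medium and substrate only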
#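 Test system: STAT3-luciferase reporter U3A cells; Detection: reporter luminescence signal; Times: 1 h compound pre-exposure, 6 h IL-6 stimulation, 37 °C; Benchmarks: IL-6-only high control; Also added: IL-6 stimulus at 33 ng/mL final.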
# Hsp70 act: transcriptional activators of Hsp70. HeLa Hsp70 promoter luciferase reporter, luminescence; scaled: vehicle 0, proteasome-inhibitor control 100%. activation, % at 10 µM. 0.04% of 200,000 active;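 active = activation above the mean across all tested compounds plus 3 SD, cutoff set per campaign, cut at about 5.5% in these data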;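 note: 100% = MG132 at 30 µM as the positive control and 0% = DMSO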
# Starred values were filed as active, the others as inactive; ? = inconclusive; . = no result given. In the library only some 3.6% were active in any assay of this set; here they are far more common.
SMILES,AHR act,HSF1 inhib,PERK inhibitor,PolyA inh,STAT3 activator,Hsp70 act
CC(c1ccon1)N(C)Cc1cn[nH]c1-c1ccc(-c2ccccc2)cc1 (configuration not stated),61*,13,0,17,100,0
Cc1ccc(C2=NNC(c3ccc(Cl)cc3)=Nc3ccccc32)o1,50*,1,0,-12,109,0
COc1cc(Nc2nc3ccccc3n3nnnc23)cc(OC)c1OC,25,-5,1,-21,94,0
COc1ccc(Nc2ncnc3sccc23)cc1OC,64*,3,.,-15,.,.
O=C(Cc1ccccc1)NNc1ccc2ccccc2c1,38,-63*,0,-28,116,0
CC(=O)CC1(OC(C)=O)C(=O)N(C)c2ccccc21 (configuration not stated),3,-4,0,-6,101,0
COc1ccc(N(CC(=O)Nc2ccccc2C(F)(F)F)C2=NC3CS(=O)(=O)CC3S2)cc1 (configuration not stated),0,0,.,-5,.,.
Cc1ccc(C(=O)c2sc3nsc(C)c3c2N)cc1,64*,33,0,-14,94,0
O=C(CCl)Nc1ccccc1C(=O)c1ccccc1,2,-95*,1,-5,96,0
O=C(Nc1nccs1)c1ccc2ccccc2c1,54*,35,.,-2,.,.
COc1cc(/C=N\NC(=O)c2sc(N)nc2C)cc(OC)c1OC,62*,5,0,-4,87,0
Cc1ccc2c(CC(=O)NCC3(N4CCOCC4)CCCCC3)coc2c1C,10,.,.,.,.,.
Cc1ccc(-c2ccc(C3C(C#N)=C(N)Oc4n[nH]c(C)c43)o2)cc1 (configuration not stated),5,23,1,-3,136*,0
Brc1ccc(-c2nc(-c3cccnc3)no2)o1,63*,14,2,2,92,0
COc1cc2c(cc1OC)CN(CC(=O)Nc1ccc(C)c(S(=O)(=O)N3CCOCC3)c1)CC2,-2,-1,.,0,.,.
COCCN=c1scc(-c2cc(OC)c(OC)c(OC)c2)n1/N=C/c1c(C)[nH]c2ccccc12,56*,-8,-1,-12,106,0
CCOc1cc(Cl)c(S(=O)(=O)NCCCN2CCOCC2)cc1Cl,-3,2,.,-8,.,.
O=C(Nc1cccc(Cl)c1)c1ccc2c(c1)SC1=NS(=O)(=O)CCN12,.,.,1,.,101,0
O=Cc1ccc(-c2ccc(Cl)cc2Cl)[nH]1,7,8,4.2*,-11,106,0
CCn1nc(C(=O)NNC(=O)c2ccccc2)c2ccccc2c1=O,13,.,.,.,.,.
CCN1C(=O)c2ccccc2S(=O)c2ccc(C(=O)NCc3ccc(OC)cc3)cc21 (configuration not stated),14,-87*,.,2,.,.
OCCC1CN(Cc2ccc3cccc(F)c3n2)CCN1Cc1ccccc1 (configuration not stated),7,-4,.,8,.,.
CCCC1=Nc2cc(C(=O)NCCCN3CCN(C)CC3)ccc2Sc2ccccc21,0,-51*,.,0,.,.
COc1ccc(OC)c(N=C2SCCCN2C(=O)c2ccc(N3C(=O)CCC3=O)cc2)c1,-1,-68*,.,3,.,.
N#CCC(=O)N/N=C/c1ccc(N2N=C(c3ccccc3)CC2c2ccccc2)cc1 (configuration not stated),14,6,.,-2,.,.
SMILES,AHR act,HSF1 inhib,PERK inhibitor,PolyA inh,STAT3 activator,Hsp70 act
O=c1[nH]cc([N+](=O)[O-])cc1Br,1,-1,-1,-2,104,0
Cc1cccc(NC(=O)CNC(=O)c2cccc(-n3cccc3)c2)c1C,-1,-1,.,?,.,.
COCCNC(=O)c1c(N)n(/N=C/c2cccs2)c2nc3ccccc3nc12,50*,5,0,7,76,0
Cc1cc(NC2CCCC2)n2ncc(-c3ccccc3)c2n1,6,-67*,.,-10,.,.
Cc1ccc(S(=O)(=O)N2CCOCC2)cc1NC(=O)COC(=O)Cc1ccccc1,0,.,.,.,.,.
Cc1ccc(S(=O)(=O)N2c3ccccc3NC(=O)CC2C)cc1 (configuration not stated),0,-6,1,-3,102,0
C[C@H](CO)N1C[C@H](C)[C@H](CN(C)S(C)(=O)=O)Oc2c(cccc2N(C)C)C1=O,-1,.,.,.,.,.
CCCCn1c(N)c(N(CC(C)C)C(=O)c2c(-c3ccccc3)noc2C)c(=O)[nH]c1=O,0,.,.,.,.,.
CCn1c(O)c(C=Nc2ccccc2)oc1=S,-2,-67*,0,9,77,0
C[C@H](CO)N1C[C@H](C)[C@@H](CN(C)C(=O)Nc2ccc(C(F)(F)F)cc2)Oc2ccc(NS(=O)(=O)c3cn(C)cn3)cc2C1=O,1,.,.,.,.,.
COc1ccc(CN2C(=O)c3ccccc3C2=O)cc1C(=O)Nc1ccccc1N1CCOCC1,2,7,1,13,98,0
COc1cccc(Nc2nnc(SCC(=O)Nc3sccc3C(N)=O)s2)c1,24,-2,0,4,86,0
CCOc1ccccc1Nc1nc(-c2sc(NC(=O)c3ccccc3)nc2C)cs1,72*,-12,-1,-6,96,0
COc1cccc(CNCCSc2nnnn2C)c1,1,6,-1,.,98,-1
S=c1[nH]nc(-c2ccc(Br)cc2)n1Cc1ccco1,8,-2,1,-1,99,0
CNC(=S)N(CCc1c(C)[nH]c2ccc(C)cc12)Cc1cc(OC)c(OC)c(OC)c1,18,-66*,-1,1,97,0
CC(C)(C)CC(=O)Nc1cccc(-c2cn3cccnc3n2)c1,48*,10,0,-3,109,0
CCCCNc1nc(Nc2ccc(C)c(Cl)c2)c2cnn(C)c2n1,79*,14,.,0,.,.
CCN(CC)c1ccc2c(Cl)c(Br)c(=O)oc2c1,53*,280,0,-55,116,-1
COc1ccc(N(C)C(=O)c2cc3c(s2)-c2c(C)cccc2OC3)c(OC)c1,9,-5,1,14,.,.
CCc1cc2ccc(OC)cc2nc1SCC(=O)NNC(=O)c1ccco1,53*,8,1,-26,106,0
Cc1cc2c3ccccc3ncn2n1,0,-5,0,21,.,.
O=C(N/N=C/C(Br)=C\c1ccccc1)c1n[nH]c2c1CCC2,39,210,-1,-43,142*,2
Cc1ccc(NC(=O)c2cncc(Br)c2)cc1S(=O)(=O)N(C)C,67*,15,-1,7,117,0
Cc1ccc(Cn2c(CCCO)nc3ccccc32)cc1,-2,4,.,1,.,.
CC(=O)NC12CC3CC(C1)CC(C(=O)Nc1nc4ccc(F)cc4s1)(C3)C2,46,-5,.,-1,.,.
